The results in this text go back to ChEMBL document CHEMBL1795258, “A diazen-1-ium-1,2-diolated nitric oxide donor ester prodrug of 3-(4-hydroxymethylphenyl)-4-(4-methanesulfonylphenyl)-5H-furan-2-one: synthesis, biological evaluation and nitric oxide release studies” (Bioorg Med Chem Lett, 2011).

In data set [1] the test system is Rattus norvegicus. Nature of the data set: Antiinflammatory activity in po dosed rat assessed as inhibition of carrageenan-induced foot paw edema after 3 hrs. Format: functional. Put shortly:
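Carrageenan-induced rat paw edema; test compound given orally, edema inhibition read at 3 h; potency reported as ED50 in μmol/kg.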
(In general: The carrageenan paw model is a standard test of acute inflammation.)

Data set [2] concerns Mesenteric artery. The data set can be described thus: Inhibition of phenylephrine-induced vasoconstriction in Long Evans rat mesenteric arteries treated 45 mins before phenylephrine challenge. Format: functional. Put shortly:
(§1)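 Second-order mesenteric arteries (<250 in diameter, ~2 mm long) dissected in cold (0–4 °C) HEPES-buffered phosphate saline, pH 7.4. Mounted on isometric wire myograph and pretreated 45 min with test compound (1 μM) or DMSO. Constriction to phenylephrine 10^-7–5 × 10^-5 M then recorded.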

The test system of data set [3] is Mesenteric artery. Nature of the data set: Inhibition of phenylephrine-induced vasoconstriction in Long Evans rat mesenteric arteries assessed as maximum response treated 45 mins before phenylephrine challenge (reference value: 2.13 +/- 0.23 g/mm). Format: functional. Put shortly:
as §1

Data set [4] has as its system Mesenteric artery. Nature of the data set: Inhibition of acetylcholine-induced relaxation in Long Evans rat phenylephrine pre-constricted mesenteric arteries assessed as maximum response (reference value: 0.38 +/- 0.01 g/mm). Format: functional.
Data set [5] has as its target T1, Prostaglandin G/H synthase 1 (Ovis aries, UniProt P05979).
T1 sequence (P05979 whole entry): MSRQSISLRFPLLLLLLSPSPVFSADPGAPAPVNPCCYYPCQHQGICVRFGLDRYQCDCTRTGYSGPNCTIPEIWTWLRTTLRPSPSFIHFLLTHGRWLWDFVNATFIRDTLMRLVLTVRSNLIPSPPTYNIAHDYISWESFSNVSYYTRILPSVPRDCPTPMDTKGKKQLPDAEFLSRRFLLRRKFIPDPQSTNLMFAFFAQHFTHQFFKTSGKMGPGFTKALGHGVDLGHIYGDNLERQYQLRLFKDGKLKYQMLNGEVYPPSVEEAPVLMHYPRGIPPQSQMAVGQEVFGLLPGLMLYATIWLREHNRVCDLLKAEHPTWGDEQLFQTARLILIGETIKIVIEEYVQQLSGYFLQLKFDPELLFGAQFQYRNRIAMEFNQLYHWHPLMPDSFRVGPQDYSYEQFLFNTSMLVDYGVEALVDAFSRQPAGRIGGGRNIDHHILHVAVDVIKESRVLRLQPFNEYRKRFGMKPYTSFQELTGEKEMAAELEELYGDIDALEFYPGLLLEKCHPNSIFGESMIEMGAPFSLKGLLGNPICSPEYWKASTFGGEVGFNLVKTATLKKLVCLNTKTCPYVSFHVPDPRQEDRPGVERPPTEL
The data set can be described thus: Inhibition of ovine COX1 by enzyme immuno assay.

The subject of data set [6] is Mesenteric artery. Nature of the data set: tissue or blood. The settings on record: Rattus norvegicus, Long Evans.
Data set [7] in a line: Prodrug activation in 1.0 x 10^-2 mM of phosphate buffered saline at pH 7.4 assessed as nitric oxide release after 1.5 hrs by Griess reaction. The settings on record: buffer, pH 7.4, 1.5 h. Format: physicochemical. Put shortly:
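Compound at 1.0 × 10^-2 mM in pH 7.4 phosphate buffer with a little DMSO, 37 °C for 1.5 h. NO measured as nitrite by Griess reaction, expressed as % of theoretical 2 mol NO per mol. Mean of n = 3, variation ≤0.5%.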
(In general: Nitrite, measured by Griess reagent, commonly stands in for NO production.)

A short description of data set [8]: Prodrug activation in 1.0 x 10^-2 mM of phosphate buffered saline at pH 7.4 assessed as nitric oxide release after 1.5 hrs by Griess reaction in presence of rat serum. The settings on record: pH 7.4, 1.5 h. In short, it runs like this: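 Compound at 1.0 × 10^-2 mM in pH 7.4 phosphate buffer with a little DMSO plus 90 μL rat serum in 2.4 mL, 37 °C for 1.5 h. Nitrite quantified by Griess reaction as % of theoretical 2 mol NO per mol. Mean of n = 3, variation ≤0.5%.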

As a reminder, the ED50 is the dose that gives a 50% effect, or the effect in half of the subjects. One may read the IC20 as the point of the concentration-response curve where the effect stands at 20%. What is called IC50 is the concentration needed to halve the response being measured. Lower therefore signals greater potency.

Where only a bound is given, the exact number is not on record here.

`CS(=O)(=O)c1ccc(C2=C(c3ccc(CO)cc3)C(=O)OC2)cc1`: the ED50 in data set [1] is 113 µmol/kg. This compound also had an IC20 in data set [2] of 1010 nM. Further, the values for the IC50 in data set [2], in data set [5] and in data set [6] were 1680 nM, 33100 nM and 95 nM, respectively. The Activity in data set [3] turned out to be 1.51 g/mm; in data set [4], 0.3 g/mm.

Regarding `CC(=O)OCO/N=[N+](/[O-])N1CCC[C@@H]1C(=O)OCc1ccc(C2=C(c3ccc(S(C)(=O)=O)cc3)COC2=O)cc1`, the ED50 in data set [1] came out at 72.2 µmol/kg. Besides, the Activity in data set [7] was 4.2%; in data set [8], 38.4%; in data set [3] it was 1.17 g/mm. In data set [2], this compound yielded a 20% effect concentration (IC20) of 1370 nM. In addition, the half-inhibitory concentration (IC50) in data set [2] was 1750 nM; in data set [5], more than 100000 nM.

In the case of `[Na+].[O-]/N=[N+](/[O-])N1CCC[C@@H]1CO`, the values for the Activity in data set [7] and in data set [8] were 84.5% and 85%, respectively.

For the compound `CS(=O)(=O)c1ccc(C2=C(c3ccccc3)C(=O)OC2)cc1` [ROFECOXIB], in data set [1], the ED50 was 4.8 µmol/kg. Further, in data set [2], the 20% effect level (IC20) was put at 950 nM. For the same compound, the concentration for half-maximal inhibition (IC50) is 1660 nM in data set [2] and 88 nM in data set [6]. Also, the figures for the Activity in data set [3] and in data set [4] were 1.32 g/mm and 0.23 g/mm, respectively.
